Assay results from PubChem BioAssay AID624338 (The Scripps Research Institute Molecular Screening Center, 2012).
Active and inactive are the calls of the source.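 The calls were made as follows: active = inhibition of a cysteine-free insulin-degrading enzyme mutant that persists after dilution, so judged irreversible; inactive = inhibition weakens or vanishes on dilution, so reversible.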

target: Insulin-degrading enzyme (Homo sapiens) (UniProt P14735); assay: dilution reversibility, CF mutant IDE inhibitors – biochemical, cysteine-free mutant, FRET1 substrate, round 2, mechanism study for IDE inhibitor project, late-stage follow-up (AID 624338); settings: recombinant CF-IDE, FRET1 substrate fluorescence, reversibility by dilution
Outline: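 material = CF-IDE enzyme | amount = 1 nM enzyme | compound dosing = 10-point semilog dilution series, nominal top dose 100 µM | repeats = triplicate | times = room temperature reaction | control set = DMSO high, no-enzyme low | medium = reaction buffer at pH 7.4 | reagent = FRET1 peptide substrate at 1 µM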

Sequence of Insulin-degrading enzyme (Homo sapiens) (P14735 whole entry, looked up): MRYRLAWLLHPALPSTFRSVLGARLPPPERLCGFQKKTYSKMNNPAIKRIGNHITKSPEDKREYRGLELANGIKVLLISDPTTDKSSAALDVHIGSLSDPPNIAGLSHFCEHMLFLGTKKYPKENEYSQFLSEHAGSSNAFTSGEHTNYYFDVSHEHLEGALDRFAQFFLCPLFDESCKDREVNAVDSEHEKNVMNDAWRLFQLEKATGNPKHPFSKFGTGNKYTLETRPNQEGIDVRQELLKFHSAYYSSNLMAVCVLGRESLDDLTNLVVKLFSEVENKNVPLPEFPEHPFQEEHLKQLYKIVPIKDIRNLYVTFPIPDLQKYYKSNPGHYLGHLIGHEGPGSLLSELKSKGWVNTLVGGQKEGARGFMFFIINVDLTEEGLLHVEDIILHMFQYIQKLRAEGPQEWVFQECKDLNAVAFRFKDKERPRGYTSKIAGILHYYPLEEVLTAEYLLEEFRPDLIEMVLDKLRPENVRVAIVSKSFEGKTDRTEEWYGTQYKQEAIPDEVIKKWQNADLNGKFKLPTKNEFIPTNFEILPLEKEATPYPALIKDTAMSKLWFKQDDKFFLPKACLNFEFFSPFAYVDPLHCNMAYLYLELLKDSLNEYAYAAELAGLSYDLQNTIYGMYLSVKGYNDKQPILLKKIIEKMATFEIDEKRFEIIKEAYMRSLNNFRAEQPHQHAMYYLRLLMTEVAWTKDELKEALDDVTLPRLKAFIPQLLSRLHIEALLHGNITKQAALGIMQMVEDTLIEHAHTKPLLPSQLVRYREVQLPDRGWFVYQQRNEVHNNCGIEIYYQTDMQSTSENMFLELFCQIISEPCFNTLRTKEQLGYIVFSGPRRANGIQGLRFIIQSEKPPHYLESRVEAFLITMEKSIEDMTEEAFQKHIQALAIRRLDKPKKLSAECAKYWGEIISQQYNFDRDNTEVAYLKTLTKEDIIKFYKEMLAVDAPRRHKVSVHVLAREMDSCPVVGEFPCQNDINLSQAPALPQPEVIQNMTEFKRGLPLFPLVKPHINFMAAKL

SMILES | outcome
c1ccc(-c2nnc(SCc3nc4ccccc4[nH]3)n2Cc2ccco2)nc1 | inactive
c1coc(Cn2c(SCc3nc4ccccc4[nH]3)nnc2-c2ccco2)c1 | inactive
Clc1ccc(COCc2nnc(SCc3nc4ccccc4[nH]3)n2Cc2ccco2)cc1 | inactive
COc1ccc(C(=O)N2CCN(C(=O)COc3ccc(C)cc3)CC2)cc1OC | inactive
COc1ccc(C(=O)N2CCN(C(=O)COc3ccc(Cl)cc3)CC2)cc1OC | inactive
Cc1ccc(-c2nnc(SCc3nc4ccccc4[nH]3)n2Cc2ccco2)cc1 | inactive
Cc1ccc(COCc2nnc(SCc3nc4ccccc4[nH]3)n2Cc2ccco2)cc1 | inactive
COc1ccc(C(=O)N2CCN(C(=O)C(c3ccccc3)c3ccccc3)CC2)cc1OC | inactive
COc1ccc(OCC(=O)N2CCN(C(=O)c3ccc(OC)c(OC)c3)CC2)cc1 | inactive
c1coc(Cn2c(SCc3nc4ccccc4[nH]3)nnc2-c2cccs2)c1 | inactive
c1coc(Cn2c(SCc3nc4ccccc4[nH]3)nnc2-c2cnccn2)c1 | inactive
c1ccc(-c2nnc(SCc3nc4ccccc4[nH]3)n2Cc2ccco2)cc1 | inactive

Further lines, results first:

outcome | SMILES
inactive | COc1ccc(C(=O)N2CCN(C(=O)CCc3c[nH]c4ccccc34)CC2)cc1OC
inactive | CCOc1ccc(C(=O)N2CCN(C(=O)C3COc4ccccc4O3)CC2)cc1 (stereo not given)
inactive | COc1ccc(C(=O)N2CCN(C(=O)C3CC(=O)N(c4ccccc4)C3)CC2)cc1OC (stereo not given)
inactive | CC(=O)Nc1ccccc1C(=O)N1CCN(C(=O)C2COc3ccccc3O2)CC1 (stereo not given)
inactive | O=C(c1ccc(Oc2ccc(F)cc2)cc1)N1CCN(C(=O)C2COc3ccccc3O2)CC1 (stereo not given)
inactive | COc1cccc(C(=O)N2CCN(C(=O)C3COc4ccccc4O3)CC2)c1 (stereo not given)
inactive | O=C(c1ccc(Oc2ccccc2)cc1)N1CCN(C(=O)C2COc3ccccc3O2)CC1 (stereo not given)
inactive | Cc1nc(COc2ccc(C(=O)N3CCN(C(=O)C4COc5ccccc5O4)CC3)cc2)cs1 (stereo not given)
inactive | COc1cc(C(=O)N2CCN(C(=O)C3COc4ccccc4O3)CC2)cc(Cl)c1OC (stereo not given)
inactive | COc1ccc(C(=O)N2CCN(C(=O)C3COc4ccccc4O3)CC2)cc1 (stereo not given)
inactive | COc1ccc(C(=O)N2CCN(C(=O)COc3ccccc3)CC2)cc1OC
inactive | O=C(c1ccc2nc(C(F)(F)F)[nH]c2c1)N1CCN(C(=O)C2COc3ccccc3O2)CC1 (stereo not given)
inactive | O=C(c1ccc(OCC2CCCO2)cc1)N1CCN(C(=O)C2COc3ccccc3O2)CC1 (stereo not given)
